Measured values of several laboratories.
Compare with care: the assays were run in different laboratories.
Target: Ribosomal protein S6 kinase beta-1 (RPS6KB1, Homo sapiens, UniProt P23443)
Observed: enzyme activity
Action: inhibitor

Compound	technique	concentration	remaining activity [%]
Cc1sc(C(=O)NC2COC2)cc1-n1cc(NC(=O)Nc2c(F)cccc2Cl)cn1	–	10 µM	92.1
CCN(CC)CCNC(=O)c1c(C)[nH]c(/C=C2\C(=O)Nc3ccc(F)cc32)c1C	–	1 µM	31
Cc1ccc(Nc2nccc(N(C)c3ccc4c(C)n(C)nc4c3)n2)cc1S(N)(=O)=O	–	0.5 µM	96
O=S(=O)(Nc1cc(Sc2ncn[nH]2)c(O)c2ccccc12)c1ccc(-c2ccccc2)cc1	–	1 µM	≥ 75
Oc1cccc(-c2nc(N3CCOCC3)c3oc4ncccc4c3n2)c1	–	10 µM	90
Cc1[nH]c(/C=C2\C(=O)Nc3ccc(F)cc32)c(C)c1C(=O)N[C@H]1CCN(C(=O)N(C)C)C1	–	1 µM	52
CC(C)(C)c1nc2c(s1)c1nc(N)ncc1c1ccc(NS(=O)(=O)c3c(F)cccc3F)c(F)c12	radiometric	1 µM	87
O=C(Nc1cnn(-c2csc(C(=O)NC3COC3)c2)c1)Nc1ccccc1Cl	–	5 µM	92.1
Nc1nc(Nc2ccccc2)sc1C(=O)c1c(F)cccc1F	–	10 µM	57
COc1cc(Nc2cnc(C#N)c(O[C@H](C)CN(C)C)n2)ncc1-c1cnn(C)c1	radiometric	1 µM	55
CC(C)(O)[C@H]1CC[C@H](Nc2ccc3ncc(-c4cccc(C(F)(F)F)c4)n3n2)CC1	–	1 µM	96.8
CCCOc1ccc(OC)c(F)c1C(=O)c1ccc(C(=O)N[C@@H]2CNC[C@H]2NC(=O)c2ccc3[nH]ncc3c2)cc1	–	10 µM	2
